26 molecules from ChEMBL document CHEMBL4145521, “Regioselective synthesis of 3,4-diaryl-5-unsubstituted isoxazoles, analogues of natural cytostatic combretastatin A4” (Eur J Med Chem, 2018) can be followed below.

Data set [1] relates to Paracentrotus lividus. Description: Antimitotic activity against Paracentrotus lividus embryo assessed as cleavage alteration measured at 2.5 hrs post fertilization by light microscopy. The format is functional. An outline of the steps: (§1)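 Sea urchin eggs were fertilized with diluted sperm and cultured at room temperature in filtered seawater with paddle agitation (60 rpm), at up to 2000 embryos/mL. The effective threshold concentration causing cleavage alteration, death before hatching or full mitotic arrest was scored in duplicate.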

Data set [2] concerns Paracentrotus lividus. Description: Antimitotic activity against Paracentrotus lividus embryo assessed as cleavage arrest measured at 5.5 hrs post fertilization by light microscopy. The format is functional. The gist of the method: as §1
Data set [3] concerns Paracentrotus lividus. Description: Antimitotic activity against Paracentrotus lividus embryo assessed as embryo spinning after 15 mins to 20 hrs by light microscopy. The data set is classed as functional. An outline of the steps: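 Free-swimming blastulae from the same culture were used just after hatching (8–10 h post-fertilization). They were kept in filtered seawater at room temperature and exposed to 2-fold decreasing concentrations. Spinning at the well bottom instead of forward swimming was monitored from 15 min to 20 h under light microscopy. The effective threshold concentration was recorded from duplicates.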

For data set [4], the system named is Paracentrotus lividus. Nature of the data set: Toxicity in Paracentrotus lividus embryo assessed as embryo death at 2 to 4 uM by light microscopy. The conditions noted are these: in vivo. The format is organism-based.
Data set [5] relates to Paracentrotus lividus. Description: Toxicity in Paracentrotus lividus embryo assessed as embryo destruction at 2 to 4 uM by light microscopy. The data set is classed as organism-based. As to conditions: in vivo.

Take `COc1ccc(-c2nocc2-c2cc(OC)cc(OC)c2)cc1`: the EC in data set [1] was 0.2 µM; in data set [2], 2 µM; in data set [3], >10 µM.
Consider `CCOC(=O)C1O[N+]([O-])=C(c2ccc(OC)cc2)C1c1cccc(OC)c1` (centres undefined), for which the EC in data set [1] is 4 µM; in data set [2], >4 µM; in data set [3] it was >4 µM.
Consider `CCOC(=O)C1O[N+]([O-])=C(c2ccc(OC)cc2)C1c1cc(OC)c(OC)c(OC)c1` (centres undefined), for which the EC in data set [1], in data set [2] and in data set [3] was >4 µM each time.
In the case of `CCOC(=O)C1O[N+]([O-])=C(c2ccccc2)C1c1cc(OC)c2c(c1OC)OCO2` (centres undefined), the EC in data set [1], in data set [2] and in data set [3] was >4 µM in each case.
Consider `COc1ccc(/C(=C/c2cccs2)[N+](=O)[O-])cc1`, for which the results for the EC in data set [1], in data set [2] and in data set [3] were 0.2 µM, 2 µM and 2 µM, respectively. Moreover, the Activity result in data set [4] and in data set [5] was “Toxic” each time.
On to `CCOC(=O)C1O[N+]([O-])=C(c2ccc(OC)cc2)C1c1ccc([N+](=O)[O-])cc1` (centres undefined), for which the EC in data set [1], in data set [2] and in data set [3] was >4 µM in each case.
Take `COc1cc(-c2c(-c3ccccc3)noc2C(=O)O)c(OC)c2c1OCO2`: the EC in data set [1], in data set [2] and in data set [3] was >4 µM throughout.
Regarding `COc1ccc(-c2noc(C(=O)O)c2-c2ccc(Cl)cc2)cc1`, the EC in data set [1], in data set [2] and in data set [3] was >4 µM each time.
As to `COc1cc(-c2conc2-c2ccccc2)cc(OC)c1OC`, the EC in data set [1] is 4 µM; in data set [2], >4 µM; in data set [3], >4 µM.
Take `COc1ccc(-c2noc(C(=O)O)c2-c2cc(OC)cc(OC)c2)cc1`: the EC was 20 µM in data set [1], >40 µM in data set [2] and >40 µM in data set [3].
As to `COc1cc(/C=C(/c2ccccc2)[N+](=O)[O-])c(OC)c2c1OCO2`, the EC in data set [1] came to 2 µM; in data set [2] it was 4 µM; in data set [3] it was 1 µM. The Activity result in data set [4] and in data set [5] was “Toxic” each time.
As to `COc1ccc(-c2conc2-c2ccccc2)cc1`, the EC in data set [1] is 0.005 µM; in data set [2] it was 0.05 µM; in data set [3] it was 0.1 µM.
As to `COc1ccc(-c2nocc2-c2ccc([N+](=O)[O-])cc2)cc1`, the EC in data set [1], in data set [2] and in data set [3] was >4 µM each time.
Turning to `COc1ccc(/C(=C/c2cc(OC)c(OC)c(OC)c2)[N+](=O)[O-])cc1`, the EC in data set [1] is 1 µM; in data set [2] it was 4 µM; in data set [3], >4 µM. Also, the Activity entry in data set [4] and in data set [5] was “Toxic” each time.
Take `COc1ccc(-c2nocc2-c2cccs2)cc1`: the figures for the EC in data set [1], in data set [2] and in data set [3] were 0.5 µM, >4 µM and >4 µM, respectively.
Consider `COc1ccc(-c2nocc2-c2cnn(C)c2)cc1`, for which the EC in data set [1], in data set [2] and in data set [3] was >4 µM each time.
With `COc1ccc(-c2nocc2-c2cccc(OC)c2)cc1`, the figures for the EC in data set [1], in data set [2] and in data set [3] were 0.52 µM, 4 µM and >10 µM, respectively.
The like results for `COc1ccc(/C(=C/c2cnn(C)c2)[N+](=O)[O-])cc1` were, in that order, 2 µM, >4 µM and >4 µM.
For `COc1ccc(-c2nocc2-c2ccc(Cl)cc2)cc1`, the EC in data set [1], in data set [2] and in data set [3] was >4 µM in each case.
On to `CCOC(=O)C1O[N+]([O-])=C(c2ccc(OC)cc2)C1c1ccc(Cl)cc1` (centres undefined), for which the EC in data set [1], in data set [2] and in data set [3] was >4 µM in each case.
Take `COc1ccc(/C=C\c2cc(OC)c(OC)c(OC)c2)cc1O` [COMBRETASTATIN A4]: the EC in data set [1] came out at 0.002 µM; in data set [2] it was 0.01 µM; in data set [3] it was 0.05 µM.
The matching figures for `CCOC(=O)C1O[N+]([O-])=C(c2ccc(OC)cc2)C1c1cc(OC)cc(OC)c1` (centres undefined): >4 µM, >4 µM and >4 µM.
Regarding `COc1ccc(-c2noc(C(=O)O)c2-c2cc(OC)c(OC)c(OC)c2)cc1`, the results for the EC in data set [1], in data set [2] and in data set [3] were 0.2 µM, 2 µM and >5 µM, respectively.
The like results for `COc1ccc(/C=C(/c2ccccc2)[N+](=O)[O-])cc1` were, in that order, 2 µM, 4 µM and 4 µM.
For the molecule `COc1ccc(-c2noc(C(=O)O)c2-c2cccc(OC)c2)cc1`, the EC in data set [1], in data set [2] and in data set [3] was >4 µM each time.
For the molecule `COc1cc(-c2conc2-c2ccccc2)c(OC)c2c1OCO2`, the EC in data set [1] was 2 µM; in data set [2] it was >4 µM; in data set [3], >4 µM.
